Laboratory results from article PMC8790739 (JACS Au, 2022).

Legend:
M. polymorpha sporelings [1] = experiment: Peptide-mediated Citrine transduction; assay type: cell-based, Marchantia polymorpha; conditions: 90 μM peptide, Citrine 200 μg/mL, 1 h at 22 °C, CLSM, Figure 2B
Method in brief: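 Sporelings incubated 1 h at 22 °C in solution with 90 μM peptide and 200 μg/mL Citrine; Citrine alone served as control. Time-gated confocal detection (0.5–12.0 ns) at Ex/Em 510/546–566 nm.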

C. reinhardtii cells [2] = experiment: Colony formation viability assay, C. reinhardtii; assay type: cell-based, Chlamydomonas reinhardtii; conditions: for Cell death in C. reinhardtii (colony formation assay): 2.5 μM peptide, 20 min in TAP medium with 40 mM sucrose, n = 3, Figure 2C
Method in brief: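 Log-phase Chlamydomonas reinhardtii wild-type cc125+ (2 days after subculture, grown in TAP at 23 °C under constant light) exposed to peptide (39 nM–2.5 μM) for 20 min in TAP with 40 mM sucrose. Cells washed, plated on TAP agar, colonies counted. Viability = colonies with peptide ÷ colonies without. Three biological replicates, mean ± SD.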

tobacco BY-2 cells = experiment: Peptide-mediated Citrine transduction; assay type: cell-based, Nicotiana tabacum; conditions: for Citrine internalization into BY-2 cells at lower peptide concentrations: 9 nM–9 μM peptide (low concentrations), Figure S2; for Citrine fluorescence in the nuclei of BY-2 cells: 1 h incubation
Method in brief: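 Exponentially growing BY-2 cells (OD600 0.5) mixed in a glass-bottom dish with Citrine plus peptide, or with individual peptide domains as controls, for 1 h at 26 °C. Citrine-only cells served as control. Uptake was imaged directly by confocal microscopy at Ex/Em 488/515–580 nm.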

E. gracilis cells [3] = experiment: Evans blue viability assay, E. gracilis; assay type: cell-based, Euglena gracilis; conditions: 9 nM–90 μM peptide, 3 h at 26 °C, n = 3, Figure 2C
Method in brief: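 Euglena gracilis was grown in CM medium pH 3.5 (26 °C, 100 rpm) to OD730 0.23, then incubated with peptide (9 nM–90 μM) for 3 h at 26 °C. Cells pelleted and stained with Evans blue 150 μg/mL for 20 min, washed three times, then live and dead cells counted microscopically. Viability = live/dead ratio relative to untreated cells. Three biological replicates, mean ± SD.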

[4] = test system: tobacco (Nicotiana tabacum) Bright Yellow-2 (BY-2) cells; experiment: Evans blue cell viability assay, BY-2 cells; assay type: cell-based
O. sativa calli [5] = experiment: Peptide-mediated Citrine transduction; assay type: cell-based, Oryza sativa; conditions: 90 μM peptide, Citrine 200 μg/mL, CLSM, Figure 2B
Method in brief: (§1)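 Col-0 cotyledons (seedlings 7–9 days) or Nipponbare calli (1 week on N6D, 30 °C, constant light) vacuum/compression-infiltrated with 200 μg/mL Citrine, with 90 μM peptide or alone as control. Incubation 1 h: cotyledons at 22 °C, calli at 30 °C. Washed twice with 1/2 MS plus 1% sucrose; confocal imaging at Ex/Em 488/515–560 nm.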

[6] = test system: A. thaliana root epidermal cells; experiment: FM4-64 uptake into A. thaliana roots; assay type: cell-based, Arabidopsis thaliana; conditions: dTat-Sar-EED4 30 μM, FM4-64 10 μM, Figure 4B
Method in brief: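 Roots of Col-0 seedlings (7–9 days) pretreated 30 min at 25 °C in 1/2 MS with 0.6% v/v DMSO or 30 μM ES9-17. FM4-64 (10 μM) then added, ± peptide, for 30 min at 25 °C in the dark. Confocal imaging at Ex/Em 488/620–680 nm. Mean intensity of manually segmented whole cytoplasm was divided by that of the apical plasma membrane, for more than 100 cells from 8 roots.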

M. polymorpha sporelings [7] = experiment: Evans blue viability assay, M. polymorpha sporelings; assay type: cell-based, Marchantia polymorpha; conditions: 1 h at 22 °C, n = 4, Figure 2A
Method in brief: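 Marchantia polymorpha sporelings (Tak-1 × Tak-2 cross, held 4 days in water) incubated with peptide for 1 h at 22 °C, then stained with Evans blue 150 μg/mL. Stained (dead) and unstained (live) cells counted; viability taken from live/dead ratio. Boiled sporelings (95 °C, 10 min) served as 100% dead. Four biological replicates, mean ± SE, Dunnett's T3 versus 0 μM.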

A. thaliana cotyledons [8] = experiment: Peptide-mediated Citrine transduction; assay type: cell-based, Arabidopsis thaliana; conditions: 90 μM peptide, Citrine 200 μg/mL, CLSM, Figure 2B
Method in brief: as §1

O. sativa calli [9] = experiment: Evans blue viability assay, O. sativa calli; assay type: cell-based, Oryza sativa; conditions: 1 h, vacuum/compression infiltration, n = 4, Figure 2A, particularly dTat-Sar-EED5
A. thaliana cotyledons [10] = experiment: Evans blue viability assay, A. thaliana cotyledons; assay type: cell-based, Arabidopsis thaliana; conditions: 1 h, vacuum/compression infiltration, n = 4, Figure 2A, particularly dTat-Sar-EED5
C. reinhardtii cells [11] = experiment: Peptide-mediated Citrine transduction; assay type: cell-based, Chlamydomonas reinhardtii; conditions: 156 nM peptide, Citrine 100 μg/mL, 20 min (b14 says 3 h), CLSM, Figure 2D
Method in brief: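 Log-phase Chlamydomonas cells suspended in TAP containing 156 nM peptide, 100 μg/mL Citrine and 40 mM sucrose, for 20 min. Cells washed and mounted on slides; Citrine-only cells served as control. Confocal imaging: Citrine at Ex/Em 488/520–550 nm, chlorophyll at 488/660–720 nm.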

E. gracilis cells [12] = experiment: Peptide-mediated Citrine transduction; assay type: cell-based, Euglena gracilis; conditions: 9 μM peptide, Citrine 100 μg/mL, 3 h at 26 °C, CLSM, Figure 2D
Method in brief: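 Euglena suspension (OD730 0.23) exposed to Citrine with or without peptide in culture medium in a 96-well plate, 3 h at 26 °C, shaking at 100 rpm. Confocal imaging: Citrine at Ex/Em 488/520–550 nm, chlorophyll at 488/660–720 nm.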

[13] = 90 μM peptide, Citrine 100 μg/mL, CLSM, Figure 1D

Substance | Cell death in C. reinhardtii (colony formation assay) (C. reinhardtii cells [2]) | Citrine internalization into BY-2 cells at lower peptide concentrations (tobacco BY-2 cells; CLSM) | Citrine fluorescence in the nuclei of BY-2 cells (tobacco BY-2 cells; [13]) | Cytotoxicity toward E. gracilis (E. gracilis cells [3]) | Cell death in M. polymorpha sporelings (M. polymorpha sporelings [7]) | Concentrations at which toxic to O. sativa calli (O. sativa calli [9]) [µM] | Concentrations at which toxic to A. thaliana cotyledons (A. thaliana cotyledons [10]) [µM] | also measured
rrrqrrkkr-(Sar)6-GWWG [dTat-Sar-EED4] | induced severe cell death | no Citrine internalization was observed | detected Citrine fluorescence in the nuclei of some cells | Neither peptide exhibited cytotoxicity | did not cause severe cell death | ≥ 90 | ≥ 90 | Citrine internalization into M. polymorpha sporelings (M. polymorpha sporelings [1]): Citrine internalization was observed; Toxicity to C. reinhardtii cells compared between the two peptides (C. reinhardtii cells [2]; concentrations of 156 nM or more, 20 min, colony formation assay, Figure 2C): slightly more toxic; Citrine internalization into BY-2 cells, time-lapse CLSM (tobacco BY-2 cells; 90 μM peptide, Citrine 100 μg/mL, Figure 1C, Movies S1, S2): rapid internalization of Citrine into BY-2 cells within a few minutes; Cytotoxicity to BY-2 cells after prolonged treatment ([4]; 90 μM for up to 48 h, n = 3, Figure S1): did not result in significant cytotoxicity; Toxicity to BY-2 cells compared between the two peptides ([4]; 1 h treatment, 9 μM to 9 mM, Figure 1B): less toxic than dTat-Sar-EED5; Transfer of Citrine to the nucleus in O. sativa calli (O. sativa calli [5]; 1 h): such behavior was not detected; Citrine internalization into O. sativa calli (O. sativa calli [5]; 1 h at 30 °C): Citrine internalization was observed; Enhancement of FM4-64 uptake, DMSO-treated samples ([6]; DMSO 0.6% v/v): slight; Enhancement of FM4-64 uptake, ES9-17-treated samples ([6]; ES9-17 30 μM): more pronounced; Transfer of Citrine to the nucleus in A. thaliana cotyledon cells (A. thaliana cotyledons [8]; 1 h): appeared to be transferred to the nucleus; Citrine internalization into A. thaliana cotyledons (A. thaliana cotyledons [8]; 1 h at 22 °C): Citrine internalization was observed
(Sar)6-GFWFG [Sar-EED5] | – | – | – | – | – | – | – | Citrine uptake by BY-2 cells with individual peptide domains (tobacco BY-2 cells; 90 μM of each peptide domain, 1 h, Citrine 100 μg/mL, CLSM, Figure 1D): did not show Citrine uptake
rrrqrrkkr-(Sar)6-GFWFG [dTat-Sar-EED5] | induced severe cell death | negligible Citrine uptake | detected Citrine fluorescence in the nuclei of some cells | Neither peptide exhibited cytotoxicity | did not cause severe cell death | ≥ 90 | ≥ 90 | Citrine internalization into C. reinhardtii (C. reinhardtii cells [11]): Citrine was internalized; Citrine internalization into E. gracilis (E. gracilis cells [12]): Citrine was internalized
